Assays:
[1] = molecular target: Casein kinase I isoform alpha/subunit beta (Homo sapiens, UniProt P48729+P67870); assay: Inhibition of human CK1-alpha/CK2beta; format: protein-complex assay
[2] = molecular target: Cyclin-dependent kinase 5/CDK5 activator 1 (Homo sapiens, UniProt Q00535); assay: Inhibition of human CDK5/p25; format: protein-complex assay
How it was run: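 CDK5/p25 kinase activity measured with 15 ATP and histone H1 as protein substrate; IC50 derived from dose-response curves.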

[3] = molecular target: Glycogen synthase kinase-3 (Homo sapiens, UniProt P49840+P49841); assay: Inhibition of human GSK3alpha/ GSK3-beta; format: protein assay
SF-268 = assay: Cytotoxicity against human SF268 cells; format: functional

Sequence of Cyclin-dependent kinase 5/CDK5 activator 1 (Q00535 whole entry): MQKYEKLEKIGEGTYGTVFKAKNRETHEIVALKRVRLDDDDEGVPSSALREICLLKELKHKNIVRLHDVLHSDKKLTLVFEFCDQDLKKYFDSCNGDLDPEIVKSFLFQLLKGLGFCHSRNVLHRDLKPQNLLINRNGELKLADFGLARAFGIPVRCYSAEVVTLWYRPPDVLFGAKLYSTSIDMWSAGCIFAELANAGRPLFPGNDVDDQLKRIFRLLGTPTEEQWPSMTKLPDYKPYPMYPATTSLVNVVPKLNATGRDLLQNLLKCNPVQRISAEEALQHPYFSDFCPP
Sequence of Cyclin-dependent kinase 5/CDK5 activator 1 (Q15078 whole entry, further chain): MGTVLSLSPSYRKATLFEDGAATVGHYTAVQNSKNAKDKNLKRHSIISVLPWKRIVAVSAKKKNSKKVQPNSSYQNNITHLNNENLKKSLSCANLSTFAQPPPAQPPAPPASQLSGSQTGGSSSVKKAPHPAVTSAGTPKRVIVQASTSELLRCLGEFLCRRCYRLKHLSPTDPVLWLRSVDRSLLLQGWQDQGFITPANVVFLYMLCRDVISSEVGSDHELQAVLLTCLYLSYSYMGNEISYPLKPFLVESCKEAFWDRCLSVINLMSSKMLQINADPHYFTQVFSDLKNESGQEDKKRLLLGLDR
Sequence of Casein kinase I isoform alpha/subunit beta (P67870 whole entry, canonical isoform): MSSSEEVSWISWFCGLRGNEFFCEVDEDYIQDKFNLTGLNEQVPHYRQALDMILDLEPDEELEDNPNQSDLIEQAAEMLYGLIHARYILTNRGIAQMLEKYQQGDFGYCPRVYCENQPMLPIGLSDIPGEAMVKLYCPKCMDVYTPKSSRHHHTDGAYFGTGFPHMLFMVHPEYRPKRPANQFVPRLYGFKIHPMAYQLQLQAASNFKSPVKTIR
Sequence of Casein kinase I isoform alpha/subunit beta (P48729 whole entry, canonical isoform): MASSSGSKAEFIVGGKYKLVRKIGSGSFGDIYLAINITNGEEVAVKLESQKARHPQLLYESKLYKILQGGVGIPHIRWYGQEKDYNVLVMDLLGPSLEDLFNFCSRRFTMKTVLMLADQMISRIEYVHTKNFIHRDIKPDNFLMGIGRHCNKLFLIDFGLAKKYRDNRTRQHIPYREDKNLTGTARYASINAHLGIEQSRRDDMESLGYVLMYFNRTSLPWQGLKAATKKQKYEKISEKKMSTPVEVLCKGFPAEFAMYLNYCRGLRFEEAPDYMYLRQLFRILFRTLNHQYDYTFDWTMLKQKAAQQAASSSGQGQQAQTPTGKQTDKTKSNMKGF

SMILES | IC50 [1] [µM] | IC50 [2] [µM] | IC50 [3] [µM] | GI50 (SF-268) [µM]
CN1C(=O)/C(=C/c2ccc3c(c2)OCO3)N=C1NCCNCc1ccc2c(c1)OCCO2 | > 100 | > 100 | > 10 | –
CN1C(=O)/C(=C/c2ccc3c(c2)OCO3)N=C1NCCNCc1ccc2c(c1)OCO2 | > 100 | > 100 | > 10 | –
CN1C(=O)/C(=C/c2ccc3c(c2)OCO3)N=C1NCCN.Cl | > 100 | > 100 | 1.4 | –
COc1cc(CNCCNC2=N/C(=C\c3ccc4c(c3)OCO4)C(=O)N2C)cc(OC)c1OC | > 100 | > 100 | > 100 | –
CN1C(=O)/C(=C/c2ccc3c(c2)OCO3)N=C1NCC/N=C/c1ccc2c(c1)OCCO2 | > 100 | > 100 | 38 | –
CN1C(=O)/C(=C/c2ccc3c(c2)OCO3)N=C1NCCNCc1ccc2c(c1)OCC2 | > 100 | > 100 | > 10 | –
COc1cc(/C=C2\N=C(N)NC2=O)ccc1O [POLYANDROCARPAMINE A] | – | – | – | 65
COc1ccc(CNCCNC2=N/C(=C\c3ccc4c(c3)OCO4)C(=O)N2C)cc1 | > 100 | > 100 | > 10 | –
CN1C(=O)/C(=C/c2ccc3c(c2)OCO3)N=C1N [LEUCETTAMINE B] | > 100 | – | 15 | –
COc1cc(/C=N/CCNC2=N/C(=C\c3ccc4c(c3)OCO4)C(=O)N2C)cc(OC)c1OC | > 100 | > 100 | > 100 | –
CN1C(=O)/C(=C/c2ccc3c(c2)OCO3)N=C1NCCNCc1ccccc1 | > 100 | > 100 | > 10 | –
CN1C(=O)/C(=C/c2ccc3c(c2)OCO3)N=C1NCCNCc1ccc(Cl)cc1 | > 100 | > 100 | > 100 | –

Further lines, with some results ahead:

IC50 [1] [µM] | IC50 [2] [µM] | IC50 [3] [µM] | SMILES | GI50 (SF-268) [µM]
> 100 | > 100 | 0.86 | CN1C(=O)/C(=C/c2ccc3c(c2)OCO3)N=C1NCC/N=C/c1ccc2c(c1)OCO2 | –
> 100 | > 100 | 7 | CN1C(=O)/C(=C/c2ccc3c(c2)OCO3)N=C1NCC/N=C/c1ccccc1 | –
> 100 | > 100 | > 100 | CN1C(=O)/C(=C/c2ccc3c(c2)OCO3)N=C1NCC/N=C/c1ccc([N+](=O)[O-])cc1 | –
> 100 | > 100 | 15 | CN1C(=O)/C(=C/c2ccc3c(c2)OCO3)N=C1NCC/N=C/c1ccc2c(c1)OCC2 | –
> 100 | > 100 | 7.3 | COc1ccc(/C=N/CCNC2=N/C(=C\c3ccc4c(c3)OCO4)C(=O)N2C)cc1 | –
> 100 | > 100 | > 100 | CN1C(=O)/C(=C/c2ccc3c(c2)OCO3)N=C1NCCNCc1ccc([N+](=O)[O-])cc1 | –
> 100 | > 100 | > 100 | CN1C(=O)/C(=C/c2ccc3c(c2)OCO3)N=C1NCC/N=C/c1ccc(Cl)cc1 | –
